Our source for the Activity and logMEC values is ChEMBL document CHEMBL3108707, “Design, synthesis and structure-activity relationships of some novel, highly potent anti-invasive (E)- and (Z)-stilbenes” (2013).

The structures appear in SMILES notation. Activity calls are given as the source filed them. No cut-off for these calls is given here.

Test [1] concerns MCF7/6. Put plainly: Antiinvasive activity against human MCF7/6 cells assessed as decrease in occupying outer fibroblast-like and myoblast cell layers at 0.1 umol/L after 8 days by hematoxylin and eosin staining assay. The test is classed as functional, cell-based. Put shortly:
(§1)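 Precultured heart fragments from 9-day-old chick embryos (0.4 mm diameter) were paired with MCF-7/6 aggregates (0.2 mm). Pairs sat overnight at 37 °C on semi-solid agar, then spun 8 days in suspension (37 °C, 120 rpm, 10% CO₂) with compound added in DMSO. Runs were usually in duplicate; 10 µmol/L often single. 7 µm sections were scored histologically for invasion grade 0–IV, with alternate sections stained with 5D10 antibody.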

A short description of test [2]: Antiinvasive activity against human MCF7/6 cells assessed as minimum log concentration required to show activity after 8 days by hematoxylin and eosin staining-based chick heart invasion assay. Format: functional. The arrangement: unit: log(µmol/L). In a few lines:
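Confronting cultures were set up as chick heart fragments (9-day embryos) plus MCF-7/6 aggregates, 8 days at 37 °C. Compound was dosed in DMSO at 10, 1, 0.1 and 0.01 µmol/L, in duplicate, and grades were scored histologically. c_min is the lowest concentration where both repeats gave grade I or II; inconclusive cases were repeated. A single active repeat counted if all repeats at 10-fold higher were active. The value is reported as log c_min.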

Test [3] deals with MCF7/6. Put plainly: Antiinvasive activity against human MCF7/6 cells assessed as precultured chick heart tissue fragment attachment without occupying heart tissue and outermost fibroblastic cell layers at 1 umol/L after 8 days by hematoxylin and eosin staining assay. The test is classed as functional, cell-based. In a few lines:
as §1

Test [4] deals with MCF7/6. Put plainly: Antiinvasive activity against human MCF7/6 cells assessed as decrease in occupying outer fibroblast-like and myoblast cell layers at 1 umol/L after 8 days by hematoxylin and eosin staining assay. The test is classed as functional, cell-based. In a few lines:
as §1

The test system of test [5] is MCF7/6. Put plainly: Antiinvasive activity against human MCF7/6 cells assessed as decrease in occupying outer fibroblast-like and myoblast cell layers at 10 umol/L after 8 days by hematoxylin and eosin staining assay. The test is classed as functional, cell-based. In a few lines:
as §1

In test [6] the test system is MCF7/6. Put plainly: Antiinvasive activity against human MCF7/6 cells assessed as decrease in occupying outer fibroblast-like and myoblast cell layers at 0.01 umol/L after 8 days by hematoxylin and eosin staining assay. The test is classed as functional, cell-based. In a few lines:
as §1

In test [7] the test system is MCF7/6. Put plainly: Antiinvasive activity against human MCF7/6 cells assessed as occupying less than half of original amount of heart tissue at 0.1 umol/L after 8 days by hematoxylin and eosin staining assay. The test is classed as functional, cell-based. Put shortly: as §1
The subject of test [8] is MCF7/6. Put plainly: Antiinvasive activity against human MCF7/6 cells assessed as precultured chick heart tissue fragment attachment without occupying heart tissue and outermost fibroblastic cell layer at 10 umol/L after 8 days by hematoxylin and eosin staining assay. The test is classed as functional, cell-based. In a few lines: as §1
The subject of test [9] is MCF7/6. The experiment in a line: Antiinvasive activity against human MCF7/6 cells assessed as occupying less than half of original amount of heart tissue at 1 umol/L after 8 days by hematoxylin and eosin staining assay. The test is classed as functional, cell-based. In a few lines: as §1
Test [10] has as its system MCF7/6. The experiment in a line: Antiinvasive activity against human MCF7/6 cells assessed as occupying less than half of original amount of chick precultured heart tissue fragment at 10 umol/L after 8 days by hematoxylin and eosin staining assay. The test is classed as functional, cell-based. In a few lines: as §1
The subject of test [11] is MCF7/6. The experiment in a line: Antiinvasive activity against human MCF7/6 cells assessed as chick precultured heart tissue fragment attachment without occupying heart tissue and outermost fibroblastic cell layer at 0.1 umol/L after 8 days by hematoxylin and eosin staining assay. The test is classed as functional, cell-based. In a few lines: as §1
The test system of test [12] is MCF7/6. Put plainly: Antiinvasive activity against human MCF7/6 cells assessed as occupying more than half of original amount of chick precultured heart tissue fragment at 10 umol/L after 8 days by hematoxylin and eosin staining assay. The test is classed as functional, cell-based. Put shortly: as §1

Take `COc1cc(/C=C\c2ccccc2)cc(OC)c1OC`: the outcome with MCF7/6 [1], in the test with MCF7/6 [3], with MCF7/6 [4], with MCF7/6 [5] and in the test with MCF7/6 [6] was Active. Also, the logMEC in [2] is -2.

Regarding `COc1cc(/C=C/c2ccc(F)cc2)cc(OC)c1OC`, the logMEC in [2] amounted to 0. Besides, the result with MCF7/6 [7] was inactive. The result with MCF7/6 [5] was Active.

`COc1ccc(/C=C/c2ccc(F)cc2)cc1`: the result with MCF7/6 [1], in the test on MCF7/6 [5] and with MCF7/6 [6] was Active. For the same molecule, the logMEC in [2] is given as -2.

For `Fc1ccc(/C=C/c2ccc(F)cc2)cc1`, the outcome with MCF7/6 [1], in the test on MCF7/6 [5] and with MCF7/6 [6] was Active. Also, the logMEC in test [2] is -2.

In the case of `COc1cc(/C=C\c2ccc(F)cc2)cc(OC)c1OC`, in the test on MCF7/6 [8], the result was Active. Moreover, in [2], the logMEC was found to be 1. In addition, the outcome with MCF7/6 [7] and in the test with MCF7/6 [9] was inactive.

Turning to `Fc1ccc(/C=C/c2ccccc2)cc1`, the result with MCF7/6 [4] was Active. Further, the outcome in the test on MCF7/6 [7] was inactive.

On to `Fc1ccc(/C=C\c2ccccc2)cc1`, for which the logMEC in test [2] is reported as -2. In the test on MCF7/6 [6], the result was Active.

Turning to `C(=C\c1ccccc1)/c1ccccc1`, the result with MCF7/6 [10] was inactive. The result with MCF7/6 [1], in the test on MCF7/6 [3] and with MCF7/6 [4] was Active. Also, the logMEC in [2] is on record as -1.

Take `COc1ccc(/C=C/c2ccccc2)cc1`: the result in the test with MCF7/6 [1] and in the test with MCF7/6 [11] was Active. The logMEC in [2] is recorded as -1. The outcome in the test on MCF7/6 [12] was inactive.

Turning to `COc1cc(/C=C/c2ccccc2)cc(OC)c1OC`, the logMEC in test [2] is given as -1. In addition, the result in the test with MCF7/6 [5] was Active.
